Measured values: article PMC3763817 (Chemistry & biology, 2013)
Positions count from the first letter of the chain named. Names and notes keep the numbering of the source. One block for each molecule: values may come before it. Square brackets hold non-standard residues; d marks the D form. Ends that are not written are not given here. Peptide text beside a SMILES is read from it. * marks the point of attachment. Biotin = O=C1N[C@H]2[C@H](CS[C@H]2CCCCC(=O)*)N1; lc = a hydrocarbon chain of 6 methylene groups; Abu = CC[C@H](N)C(=O)O; Dap = NC[C@H](N)C(=O)O; Acryloyl = C=CC(=O)*

Legend:
his6-Siah1 (aa 81-282) [1] = molecular target: T1, his6-Siah1 (aa 81-282) (Homo sapiens, UniProt Q8IUQ4); assay: DELFIA displacement of biotin-PHYL, wild type Siah; format: binding
T1 sequence (Q8IUQ4 81-282): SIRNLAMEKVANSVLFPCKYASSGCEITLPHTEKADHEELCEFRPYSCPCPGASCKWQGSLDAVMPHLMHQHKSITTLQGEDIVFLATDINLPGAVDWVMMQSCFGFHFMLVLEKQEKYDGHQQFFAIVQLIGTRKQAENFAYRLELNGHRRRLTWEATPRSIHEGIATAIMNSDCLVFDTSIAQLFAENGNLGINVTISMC

wt Siah1 = assay: MALDI-TOF MS of covalent modification, wt Siah1; format: binding; settings: protein incubated with peptide in 0.5x PBS (Figures 2e, 3d)
Method in brief: (§1)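 Siah1 residues 81-282 (wild type or T156C mutant) from pET15b expression, incubated with peptide in 0.5x PBS. Equal volumes of sample and sinapic acid matrix (20 mg/ml in 50% acetonitrile-0.1% TFA) were co-crystallised on target and air-dried 5 min. Controls were buffer-only and protein spectra. Peaks were picked by centroid mass find (S/N threshold 5, peak width 40 m/z, 80% height, Top Hat baseline subtraction).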

Siah1 T156C = assay: MALDI-TOF MS of covalent modification, Siah1 T156C; format: binding; settings: protein incubated with peptide in 0.5x PBS (Figure 2d)
Method in brief: as §1

T156C Siah1 = assay: X-ray crystal structure of BI-117C3/T156C Siah1 complex; format: binding; settings: crystal structure at 2.8 Å, judged by refined atomic B-factors
Method in brief: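 Siah1 residues 81–282 with T156C mutation, purified by a published method, mixed with 2-fold excess test peptide at 4 °C for 16–18 h. Doubly peptide-bound dimer isolated by anion exchange. Sitting-drop vapour-diffusion crystals grown over 60–65% MPD, 100 mM N,N-bis(2-hydroxyethyl)glycine pH 9.0. Synchrotron data; molecular replacement using a refined covalent peptide–Siah1 dimer as search model.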

[2] = molecular target: T2, his6-Siah1 T156C (aa 81-282) (Homo sapiens, UniProt Q8IUQ4, T156C); assay: DELFIA displacement of biotin-PHYL, mutant T156C Siah; format: binding
T2 sequence (Q8IUQ4 81-282 T156C): T1 sequence (Q8IUQ4 81-282) with T76C

[3] = system: substrate-binding domain of Siah; settings: ref House et al., 2003, 2006; cited from earlier work
his6-Siah1 (aa 81-282) [4] = molecular target: T3, his6-Siah1 (aa 81-282) (UniProt Q8IUQ4 81-282); assay: DELFIA displacement assay
T3 sequence (looked up): T1 sequence (Q8IUQ4 81-282)

[5] = molecular target: T4, his6-Siah1 T156C (aa 81-282) (UniProt Q8IUQ4 81-282, T156C); assay: DELFIA displacement assay
T4 sequence (looked up): T1 sequence (Q8IUQ4 81-282) with T76C

[6] = molecular target: T4, his6-Siah1 T156C (aa 81-282); assay: DELFIA displacement assay; remark: listed apart in the source
crystal structure = molecular target: the molecule itself; assay: crystal structure

Molecule: Ac-RQIKIWFQNRRMKWKKPPPPPPPPPPQQERTKLRPVAMVRPTVRVQPQL-NH2 [PEN-P10-PHYL, reference compound]
IC50 (his6-Siah1 (aa 81-282) [1]): 1000 nM

Molecule: C=CC(=O)NC[C@H](NC(=O)[C@@H](NC(=O)[C@@H]1CCCN1C(=O)[C@H](CCCNC(=N)N)NC(=O)[C@H](CC(C)C)NC(=O)[C@H](CCCCN)NC(C)=O)C(C)C)C(=O)N[C@@H](CCSC)C(=O)N[C@H](C(=O)N[C@@H](CCCNC(=N)N)C(=O)N1CCC[C@H]1C(=O)N[C@@H](Cc1c[nH]c2ccccc12)C(=O)N[C@H](C(=O)N[C@@H](CCCNC(=N)N)C(N)=O)C(C)C)C(C)C [BI-117C3] (Ac-KLRPV[Dap](Acryloyl)MVRPWVR-NH2)
Covalent modification of wt Siah1 by MALDI-TOF mass spectrometry (wt Siah1): unable to covalently modify wt Siah1 | Covalent modification of Siah1 T156C by MALDI-TOF mass spectrometry (Siah1 T156C): expected mass increase | Efficiency of covalent thioether bond formation to Cys156 (T156C Siah1): ~ 100%

Molecule: C=CC(=O)NCCCC[C@H](NC(=O)[C@@H]1CCCN1C(=O)[C@H](CCCNC(=N)N)NC(=O)[C@@H](NC(=O)[C@H](CCSC)NC(=O)[C@H](C)NC(=O)[C@@H](NC(=O)[C@@H]1CCCN1C(=O)[C@H](CCCNC(=N)N)NC(=O)[C@H](CC(C)C)NC(=O)[C@H](CCCCN)NC(C)=O)C(C)C)C(C)C)C(=O)N[C@H](C(=O)N[C@@H](CCCNC(=N)N)C(N)=O)C(C)C [BI-107F7] (Ac-KLRPVAMVRPK(Acryloyl)VR-NH2)
Covalent modification of wt Siah1 by MALDI-TOF mass spectrometry (wt Siah1): confirmed the formation of the covalent complex

Molecule: Ac-QQERTKLRPVAMVRPTVRVQPQL-NH2 [PHYL]
Affinity for the substrate-binding domain of Siah [3]: low micromolar affinity

B2: Siah1 81-282 (wild-type) (domain or fragment, UniProt Q8IUQ4 81-282, looked up)
chain: T1 sequence (Q8IUQ4 81-282)
binding result (crystal structure): binds

B3: Siah1 81-282 (T156C mutant), for crystallographic studies (domain or fragment, UniProt Q8IUQ4 81-282, looked up)
chain: T1 sequence (Q8IUQ4 81-282) with T76C
binding result (crystal structure): binds

Molecule: Ac-KLRPVAMVRPTVR-NH2 [BI-107D1 (Ac-KLRPVAMVRPTVR-NH2)]
IC50 (his6-Siah1 (aa 81-282) [4]): 1000 nM | IC50 [5]: 1000 nM

Further lines, results first:

IC50 [2]: 1000 nM | IC50 (his6-Siah1 (aa 81-282) [1]): 1000 nM
Molecule: Ac-KLRPVAMVRPTVR-NH2 [BI-107D1]

IC50 (his6-Siah1 (aa 81-282) [4]): 100 nM
Molecule: Ac-KLRPVAMVRPK(Acryloyl)VR-NH2 [BI-107F7 (Ac-KLRPVAMVRPαVR-NH2)]

IC50 (his6-Siah1 (aa 81-282) [4]): 2000 nM | IC50 [5]: 2000 nM
Molecule: Ac-KLRPV[Abu]MVRPTVR-NH2 [BI-107E1 (Ac-KLRPVεMVRPTVR-NH2)]

IC50 (his6-Siah1 (aa 81-282) [4]): > 100000 nM | IC50 [5]: 6 nM
B1: BI-117C3 (Ac-KLRPVδMVRPWVR-NH2) (peptide)
chain: Ac-KLRPV[Dap](Acryloyl)MVRPWVR-NH2
SMILES: C=CC(=O)NC[C@H](NC(=O)[C@@H](NC(=O)[C@@H]1CCCN1C(=O)[C@H](CCCNC(=N)N)NC(=O)[C@H](CC(C)C)NC(=O)[C@H](CCCCN)NC(C)=O)C(C)C)C(=O)N[C@@H](CCSC)C(=O)N[C@H](C(=O)N[C@@H](CCCNC(=N)N)C(=O)N1CCC[C@H]1C(=O)N[C@@H](Cc1c[nH]c2ccccc12)C(=O)N[C@H](C(=O)N[C@@H](CCCNC(=N)N)C(N)=O)C(C)C)C(C)C

binding result [6]: binds
Molecule: {Biotin-lc}-QQERTKLRPVAMVRPTVRVQPQL [biotin-PHYL (biotin-lc-QQERTKLRPVAMVRPTVRVQPQL)]

IC50 (his6-Siah1 (aa 81-282) [4]): 500 nM
Molecule: Ac-QQERTKLRPVAMVRPTVRVQPQL-NH2 [PHYL (Ac-QQERTKLRPVAMVRPTVRVQPQL-NH2)]

IC50 [5]: 900 nM
Molecule: Ac-KLRPVAMVRPMVR-NH2 [BI-107E12 (Ac-KLRPVAMVRPMVR-NH2)]

IC50 [5]: 400 nM
Molecule: Ac-KLRPVAMVRPWVR-NH2 [BI-107F1 (Ac-KLRPVAMVRPWVR-NH2)]
